Measurements reported in ChEMBL document CHEMBL1212773, “Transfer of plasmid-mediated CTX-M-9 from Salmonella enterica serotype Virchow to Enterobacteriaceae in human flora-associated rats treated with cefixime” (2010).
Values after ≈ are worked out from the molar mass of the structure shown.

Assays:
Assay type in all cases: functional
Escherichia coli [1] = test: Antimicrobial activity against Escherichia coli ATCC 25922 by Etest method
Method in brief: (§1)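 MICs read from Etest strips on Müller-Hinton agar, in μg/ml. E. coli ATCC 25922 served as the QC strain. Susceptible or resistant calls followed CLSI clinical breakpoints or EUCAST epidemiological cutoffs for cefotaxime, ceftazidime, ceftiofur, cefoxitin and cefuroxime.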

Salmonella enterica = test: Antimicrobial activity against Salmonella enterica serotype Virchow 3464b by Etest method
Method in brief: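 MIC determined by Etest strips on Müller-Hinton agar; E. coli ATCC 25922 used as the quality-control strain. Donor strain grown aerobically in brain heart infusion. Susceptible/resistant categories assigned from CLSI clinical breakpoints or EUCAST epidemiological cutoffs for cefotaxime, ceftazidime, ceftiofur, cefoxitin and cefuroxime. MICs expressed in μg/ml.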

Escherichia coli [2] = test: Antimicrobial activity against Escherichia coli J5 transconjugants expressing beta lactamase CTX-M-9 isolated from human flora associated C3H rat infected with Salmonella enterica serotype Virchow by Etest method
Method in brief: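 Etest MICs on Müller-Hinton agar, in μg/ml, with ATCC 25922 as QC. E. coli J5 transconjugants were isolated from feces of HFA C3H rats inoculated intragastrically with 8 log10 CFU J5, then Virchow donor 2 h later, and given sterile water by gavage instead of antibiotic. Isolates were selected on Drigalski agar with 250 μg/ml rifampin and 4 μg/ml cefixime and confirmed as J5 carrying blaCTX-M-9 by PCR/PFGE.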

Escherichia coli [3] = test: Antimicrobial activity against Escherichia coli J5 transconjugants expressing beta lactamase CTX-M-9 isolated from human flora associated C3H rat infected with Salmonella enterica serotype Virchow and treated with Cefixime-cluvulanic acid by Etest method
Escherichia coli [4] = test: Antimicrobial activity against Escherichia coli J5 transconjugants expressing beta lactamase CTX-M-9 isolated from human flora associated C3H rat infected with Salmonella enterica serotype Virchow and treated with Cefixime by Etest method
Method in brief: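 Etest MICs on Müller-Hinton agar, in μg/ml, with ATCC 25922 as QC. Isolates were fecal E. coli J5 transconjugants from human flora-associated C3H rats coinoculated orally with 8 log10 CFU J5, then Virchow donor, and gavaged with cefixime 4 mg/kg twice daily for 8 days. Isolates were picked on Drigalski agar with 250 μg/ml rifampin plus 4 μg/ml cefixime and confirmed by PCR/PFGE and blaCTX-M-9 PCR.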

Escherichia coli [5] = test: Antimicrobial activity against Escherichia coli J5 by Etest method; method in brief: as §1

Compound | MIC (Escherichia coli [1]) [µg/mL] | MIC (Salmonella enterica) [µg/mL] | MIC (Escherichia coli [2]) [µg/mL] | MIC (Escherichia coli [3]) [µg/mL] | MIC (Escherichia coli [4]) [µg/mL] | MIC (Escherichia coli [5]) [µg/mL]
CC1(C)S[C@@H]2[C@H](NC(=O)[C@H](N)c3ccccc3)C(=O)N2[C@H]1C(=O)O [AMPICILLIN] | 4 (≈ 11.4 µM) | 128 (≈ 366 µM) | 16 (≈ 45.8 µM) | 16 (≈ 45.8 µM) | 16 (≈ 45.8 µM) | 4 (≈ 11.4 µM)
C=CC1=C(C(=O)O)N2C(=O)[C@@H](NC(=O)/C(=N\OCC(=O)O)c3csc(N)n3)[C@H]2SC1 [CEFIXIME] | 0.125 (≈ 0.276 µM) | 8 (≈ 17.6 µM) | 8 (≈ 17.6 µM) | 8 (≈ 17.6 µM) | 8 (≈ 17.6 µM) | 0.125 (≈ 0.276 µM)
CO/N=C(\C(=O)N[C@@H]1C(=O)N2C(C(=O)O)=C(COC(C)=O)CS[C@H]12)c1csc(N)n1 [CEFOTAXIME] | 0.03 (≈ 0.0659 µM) | > 8 | 0.5 (≈ 1.1 µM) | 0.5 (≈ 1.1 µM) | 0.5 (≈ 1.1 µM) | 0.03 (≈ 0.0659 µM)
CO[C@@]1(NC(=O)Cc2cccs2)C(=O)N2C(C(=O)O)=C(COC(N)=O)CS[C@@H]21 [CEFOXITIN] | 4 (≈ 9.36 µM) | 16 (≈ 37.4 µM) | 8 (≈ 18.7 µM) | 16 (≈ 37.4 µM) | 16 (≈ 37.4 µM) | 4 (≈ 9.36 µM)
CC(C)(O/N=C(\C(=O)N[C@@H]1C(=O)N2C(C(=O)[O-])=C(C[n+]3ccccc3)CS[C@H]12)c1csc(N)n1)C(=O)O [CEFTAZIDIME] | 0.125 (≈ 0.229 µM) | 8 (≈ 14.6 µM) | 1 (≈ 1.83 µM) | 1 (≈ 1.83 µM) | 1 (≈ 1.83 µM) | 0.125 (≈ 0.229 µM)
CO/N=C(\C(=O)N[C@@H]1C(=O)N2C(C(=O)O)=C(CSC(=O)c3ccco3)CS[C@H]12)c1csc(N)n1 [CEFTIOFUR] | 0.25 (≈ 0.477 µM) | > 8 | 1 (≈ 1.91 µM) | 1 (≈ 1.91 µM) | 1 (≈ 1.91 µM) | 0.25 (≈ 0.477 µM)
CO/N=C(\C(=O)N[C@@H]1C(=O)N2C(C(=O)O)=C(COC(N)=O)CS[C@H]12)c1ccco1 [CEFUROXIME] | 2 (≈ 4.71 µM) | > 32 | 16 (≈ 37.7 µM) | 16 (≈ 37.7 µM) | 8 (≈ 18.9 µM) | 2 (≈ 4.71 µM)
CCn1cc(C(=O)O)c(=O)c2ccc(C)nc21 [NALIDIXIC ACID] | 4 (≈ 17.2 µM) | 256 (≈ 1100 µM) | 4 (≈ 17.2 µM) | 4 (≈ 17.2 µM) | 4 (≈ 17.2 µM) | 4 (≈ 17.2 µM)
CO[C@H]1/C=C/O[C@@]2(C)Oc3c(C)c(O)c4c(O)c(c(/C=N/N5CCN(C)CC5)c(O)c4c3C2=O)NC(=O)/C(C)=C\C=C\[C@H](C)[C@H](O)[C@@H](C)[C@@H](O)[C@@H](C)[C@H](OC(C)=O)[C@@H]1C [RIFAMPIN] | 4 (≈ 4.86 µM) | 4 (≈ 4.86 µM) | > 512 | > 512 | > 512 | > 512
CN[C@@H]1[C@H](O[C@H]2[C@H](O[C@H]3[C@H](O)[C@@H](O)[C@H](N=C(N)N)[C@@H](O)[C@@H]3N=C(N)N)O[C@@H](C)[C@]2(O)C=O)O[C@@H](CO)[C@H](O)[C@H]1O [STREPTOMYCIN] | 2 (≈ 3.44 µM) | 128 (≈ 220 µM) | 2 (≈ 3.44 µM) | 2 (≈ 3.44 µM) | 2 (≈ 3.44 µM) | 2 (≈ 3.44 µM)
Cc1cc(NS(=O)(=O)c2ccc(N)cc2)no1 [SULFAMETHOXAZOLE] | 8 (≈ 31.6 µM) | > 512 | 4 (≈ 15.8 µM) | 4 (≈ 15.8 µM) | 4 (≈ 15.8 µM) | 8 (≈ 31.6 µM)
CN(C)[C@@H]1C(O)=C(C(N)=O)C(=O)[C@@]2(O)C(O)=C3C(=O)c4c(O)cccc4[C@@](C)(O)[C@H]3C[C@@H]12 [TETRACYCLINE] | 1 (≈ 2.25 µM) | 64 (≈ 144 µM) | 2 (≈ 4.5 µM) | 4 (≈ 9 µM) | 2 (≈ 4.5 µM) | 1 (≈ 2.25 µM)
COc1cc(Cc2cnc(N)nc2N)cc(OC)c1OC [TRIMETHOPRIM] | 0.5 (≈ 1.72 µM) | > 64 | 0.5 (≈ 1.72 µM) | 1 (≈ 3.44 µM) | 0.5 (≈ 1.72 µM) | 0.5 (≈ 1.72 µM)
